Legend:
[1] = biological target: T1, Sphingosine kinase 2 (Mus musculus) (UniProt Q9JIA7); experiment: Inhibition of mouse recombinant SphK2 assessed as remaining enzyme activity at 10 uM using gamma[32P]ATP incubated for 20 mins by liquid scintillation counting method
T1 sequence (whole entry): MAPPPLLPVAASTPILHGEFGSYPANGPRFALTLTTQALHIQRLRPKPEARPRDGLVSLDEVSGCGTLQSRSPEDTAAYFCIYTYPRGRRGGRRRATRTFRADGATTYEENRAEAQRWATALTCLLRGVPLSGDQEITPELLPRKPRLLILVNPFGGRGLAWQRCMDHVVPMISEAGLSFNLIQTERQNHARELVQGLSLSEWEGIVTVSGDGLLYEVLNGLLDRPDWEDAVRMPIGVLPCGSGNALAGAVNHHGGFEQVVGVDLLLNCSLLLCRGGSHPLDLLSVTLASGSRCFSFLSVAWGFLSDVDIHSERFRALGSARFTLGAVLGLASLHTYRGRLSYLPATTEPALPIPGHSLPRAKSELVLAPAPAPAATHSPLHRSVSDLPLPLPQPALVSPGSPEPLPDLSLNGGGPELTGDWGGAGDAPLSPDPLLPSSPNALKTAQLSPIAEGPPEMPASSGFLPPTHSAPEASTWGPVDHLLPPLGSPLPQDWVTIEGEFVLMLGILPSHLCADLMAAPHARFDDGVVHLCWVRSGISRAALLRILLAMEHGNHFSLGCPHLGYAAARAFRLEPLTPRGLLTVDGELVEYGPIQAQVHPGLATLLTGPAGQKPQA
How it was run: (§1)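 Cell lysate containing recombinant mouse SphK2 incubated with sphingosine and γ-[³²P]ATP, with or without inhibitor, 20 min. Reactions extracted, ³²P-S1P separated by TLC and counted by liquid scintillation. Activity reported as ³²P-S1P formed; screened at 10 μM, with some compounds also assayed at 1 μM. Each value is the mean of two experiments.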

[2] = biological target: T1, Sphingosine kinase 2 (Mus musculus); experiment: Inhibition of mouse recombinant SphK2 assessed as remaining enzyme activity at 1 uM using gamma[32P]ATP incubated for 20 mins by liquid scintillation counting method; how it was run: as §1

Activity [1] | Activity [2] | SMILES
86% |  | N=C(N)N1CCC[C@H]1c1nc(-c2ccc(N3CCN(C(=O)Cc4ccccc4)CC3)cc2)no1
90% |  | CC(C)CC(=O)N1CCN(c2ccc(-c3noc([C@@H]4CCCN4C(=N)N)n3)cc2)CC1
90% |  | CN1CCN(c2ccc(-c3noc([C@@H]4CCN4C(=N)N)n3)cc2)CC1
91% |  | N=C(N)N1CC[C@H]1c1nc(-c2ccc(-c3ccccc3)cc2)no1
63% |  | N=C(N)N1CCC[C@H]1c1nc(-c2ccc(I)cc2)no1
94% |  | N=C(N)N1CC[C@H]1c1nc(-c2ccc(N3CCOCC3)cc2)no1
45% | 86% | CCCCCCc1ccc(-c2noc([C@@H]3CCN3C(=N)N)n2)cc1
87% |  | N=C(N)N1CCC[C@H]1c1nc(-c2ccc(N3CCN(C(=O)C45CC6CC(CC(C6)C4)C5)CC3)cc2)no1

Second part, the compound before the results:

SMILES | Activity [1] | Activity [2]
N=C(N)N1CCC[C@H]1c1nc(-c2ccc(N3CCN(Cc4ccccc4)CC3)cc2)no1 | 89% | 
CCCCCCCCCCc1ccc(-c2noc([C@@H]3CCCN3C(=N)N)n2)cc1 | 9% | 46%
CCCCCCCCc1noc([C@@H]2CCCN2C(=N)N)n1 | 88% | 
N=C(N)N1CCC[C@H]1c1nc(-c2ccc(CS(=O)(=O)c3ccccc3)cc2)no1 | 88% | 
CCCCCCCCCCc1ccc(-c2noc([C@@H]3CCN3C(=N)N)n2)cc1 | 12% | 
CCCCCCc1ccc(-c2noc([C@@H]3CCCN3C(=N)N)n2)cc1 | 35% | 76%
CCOCc1cc(C)cc(Cc2ccc(-c3noc([C@@H]4CCCN4C(=N)N)n3)cc2)c1 | 46% | 99%
CCCCCCCCc1ccc(-c2noc([C@@H]3CCCN3C(=N)N)n2)cc1 | 9% | 44%
CCCCCCCCCCCCCCc1ccc(-c2noc([C@@H]3CCCN3C(=N)N)n2)cc1 | 16% | 52%
CCCCCCCCCCCCc1ccc(-c2noc([C@@H]3CCCN3C(=N)N)n2)cc1 | 15% | 56%
N=C(N)N1CCC[C@H]1c1nc(-c2ccc(CCc3ccccc3)cc2)no1 | 70% | 
CCCCCCCCCCCCCCCCc1noc([C@@H]2CCCN2C(=N)N)n1 | 52% | 
CCCCCCCCCCCCc1noc([C@@H]2CCCN2C(=N)N)n1 | 57% | 

From ChEMBL document CHEMBL3627716, “Structure-activity relationship studies of the lipophilic tail region of sphingosine kinase 2 inhibitors” (Bioorg Med Chem Lett, 2015)
